PubChem BioAssay AID651628 (The Scripps Research Institute Molecular Screening Center, 2012)
Values without a mark were called inactive. Calls of active or inactive are those of the source.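 Rule for the calls: active = at least one off-target enzyme showing weaker fluorescent probe labeling in any proteome panel; inactive = no off-target enzyme affected in any panel.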

These molecules were tested on Membrane Proteome (assay: anti-target inhibition in MCF7 proteome, late-stage follow-up, selectivity assay for PAD4 inhibitor project, cell lysate, gel-based fluorescence, soluble and membrane fractions (AID 651628)). Conditions: CA-Rh gel-based ABPP, anti-target count, at 50 µM, stronger effect = higher value.
Procedure, shortened: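 System: MCF7 soluble or membrane proteome; amount: proteome protein concentration of 1 mg/ml; technique: in-gel fluorescence after SDS-PAGE; medium: DPBS; controls: DMSO-only reference; doses: compound at 10 or 50 µM; probe or stimulus: Chloroacetamide-rhodamine (CA-Rh) labelling probe, 10 µM; timing: compound pre-incubation 1 h, then probe labelling 1 h, both 25 °C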

Row | Compound | number of anti-targets
1 | NC1=CC(=O)c2ccc(-c3cccc(C(=O)O)n3)nc2C1=O | 0
2 | COC1=C(N)C(=O)c2nc(-c3nc(C(=O)O)c(C)c(-c4ccc(OC)c(OC)c4O)c3N)ccc2C1=O | 0
3 | COC1=C(I)C(=O)c2nc(C#N)ccc2C1=O | > 5 (active)
4 | COC(=O)c1nc(C(=O)OC)c(NC(C)=O)c(-c2ccccc2Br)c1C | 0
5 | COC(=O)c1cccc(-c2ccc3c(n2)C(=O)C(N)=CC3=O)n1 | 0
6 | O=C1C(O)=C(O)C(=O)c2ncccc21 | > 5 (active)
7 | COC1=CC(=O)c2nc(C#N)ccc2C1=O | > 5 (active)
8 | NC1=CC(=O)c2cccnc2C1=O | 0
9 | O=C1C=C(Br)C(=O)c2ncccc21 | > 5 (active)
10 | NC1=CC(=O)c2ccc(-c3ccccn3)nc2C1=O | 0
11 | COC1=C(N)C(=O)c2ncccc2C1=O | 0
12 | COC1=C(Br)C(=O)c2ncccc2C1=O | > 5 (active)
13 | COC(=O)c1cccc(-c2ccc3c(n2)C(=O)C(Br)=CC3=O)n1 | > 5 (active)
14 | COC1=C(Br)C(=O)c2nc(-c3ccccn3)ccc2C1=O | > 5 (active)
